SR-BI DiI inh: blocks mouse SR-BI lipid uptake from DiI-HDL. inhibition, % at 12.5 µM. ldlA[mSR-BI] CHO cells, DiI-HDL uptake fluorescence, 3 h. AID 488896. hit rate 0.96% among 320,000;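 active = mean replicate inhibition of at least 70% and a set share of replicates each scoring 70 or more; inconclusive = meets just one of the two criteria; inactive = fails both criteria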
NSD2 HMT inh: blocks human histone methyltransferase NSD2; inhibition, % at 12.5 µM; O96028; hit rate 0.54% among 310,000; NSD2 peptide methylation, AlphaScreen, 120 min; AID 743445
CDK5 inh: inhibitors of human CDK5/p35 kinase; AID 488839; Recombinant CDK5/p35, ADP-Glo luminescence, 60 min; inhibition, % at 10 µM; hit rate 0.01% among 330,000;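 active = highest replicate inhibition of at least 50% and at least 75% of replicates reaching 50%; inconclusive = only one of the two criteria met; inactive = both criteria failed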
Target sequence (Q00535 whole entry, looked up): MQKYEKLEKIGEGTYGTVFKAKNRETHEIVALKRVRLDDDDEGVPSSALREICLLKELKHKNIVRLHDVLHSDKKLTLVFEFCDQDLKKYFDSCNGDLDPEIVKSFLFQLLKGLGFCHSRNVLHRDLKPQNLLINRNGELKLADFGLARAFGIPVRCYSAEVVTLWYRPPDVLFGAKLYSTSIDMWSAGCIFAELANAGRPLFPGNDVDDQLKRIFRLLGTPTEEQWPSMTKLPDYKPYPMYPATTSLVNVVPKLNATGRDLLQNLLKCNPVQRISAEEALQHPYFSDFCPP
Target sequence (Q15078 whole entry, looked up): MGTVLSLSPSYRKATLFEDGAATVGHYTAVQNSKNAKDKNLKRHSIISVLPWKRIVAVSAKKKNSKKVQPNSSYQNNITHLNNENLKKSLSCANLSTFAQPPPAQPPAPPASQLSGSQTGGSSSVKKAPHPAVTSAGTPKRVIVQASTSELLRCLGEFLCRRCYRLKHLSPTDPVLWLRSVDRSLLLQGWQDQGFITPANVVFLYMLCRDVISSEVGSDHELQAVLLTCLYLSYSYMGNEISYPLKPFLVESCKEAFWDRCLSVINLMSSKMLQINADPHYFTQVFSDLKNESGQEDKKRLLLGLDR
SR-BI uptake up: enhances SR-BI lipid uptake from DiI-HDL | CHO ldlA[mSR-BI] cells, DiI-HDL uptake fluorescence, 3 h; 100 = double the neutral-control signal | activation, % at 12.5 µM | hit rate 0.096% among 320,000;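 active = mean replicate activation of at least 60% and every replicate at or above 60%; inconclusive = mean or all-replicate condition met, but not both; inactive = mean below 60% and not all replicates reaching 60%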
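Material: SR-BI-overexpressing, LDLR-lacking CHO cells | Dosing: Single compound concentration, delivered by pin transfer | Probe or stimulus: Labelled HDL, 10 µg/mL | Signal: Bottom-read cell fluorescence after medium removal, ex 550/em 595 nm | Schedule: 3 h, 37 °C | Evaluation: HDL uptake via cellular fluorescence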
DYRK1A inh: inhibitors of rat Dyrk1A kinase. ADP-Glo luminescence, NFATc1 peptide. hit rate 0.43% among 310,000. inhibition, % at 12.5 µM. Q63470
dFosB activator: enhances mouse delta FosB homodimer DNA binding; P13346; purified delta FosB, TAMRA-CDK5 oligo fluorescence polarization; percent of positive-control signal above neutral wells; activation, % at 25 µM; hit rate 0.99% among 340,000;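 active = mean activation above about 17%, with every replicate also reaching it, limit read from the data, passing the limit was not always enough; inconclusive = only one of the two conditions met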
Hits are given with their value. Shown are actives, neighbours in structure and some others; about 2.5% of the full set was active somewhere. Rule as the data show it, unless noted: active = inhibition above about 50%; inactive = the rest.

CC(C)c1ccc(C2(C)NC(=O)N(CC(=O)NC3CCCC(C)C3C)C2=O)cc1 (centres undefined) was read as SR-BI DiI inh inactive, NSD2 HMT inh inactive, CDK5 inh inactive, SR-BI uptake up inactive, DYRK1A inh inactive and dFosB activator inactive.
Screening COc1ccc([N+](=O)[O-])cc1NC(=O)c1ccc(-n2nc(C)cc2C)cc1 returned SR-BI DiI inh 90.1, NSD2 HMT inh inactive, CDK5 inh inactive, SR-BI uptake up inactive, DYRK1A inh inactive and dFosB activator inactive.
CCN1CCSc2ccc(C(=O)Nc3ccc(NC(C)=O)cc3)cc21 was read as SR-BI DiI inh 80, NSD2 HMT inh inactive, CDK5 inh inactive, SR-BI uptake up inactive, DYRK1A inh inactive and dFosB activator inactive.
`Cc1cc(C)cc(NC(=O)c2ccc(NC(=O)c3ccco3)cc2)c1` gave SR-BI DiI inh inactive, NSD2 HMT inh inactive, CDK5 inh inactive, SR-BI uptake up inactive, DYRK1A inh inactive and dFosB activator inactive.
`O=[N+]([O-])c1cccc(-c2ccc(/C=N/Nc3nc(N4CCCCC4)nc(N4CCCCC4)n3)o2)c1` gave SR-BI DiI inh 84, NSD2 HMT inh inactive, CDK5 inh inactive, SR-BI uptake up inactive, DYRK1A inh inactive and dFosB activator inactive.
Screening COc1cc(/C=N/NC(=O)c2cnn3c(C)cc(-c4ccccc4)nc23)ccc1O returned SR-BI DiI inh 77, NSD2 HMT inh inactive, CDK5 inh inactive, SR-BI uptake up inactive, DYRK1A inh inactive and dFosB activator inactive.
Screening CN(CC(=O)NNC(=O)CNC(=O)c1cccs1)S(=O)(=O)c1ccc(Cl)cc1 returned SR-BI DiI inh inactive, NSD2 HMT inh inactive, CDK5 inh inactive, SR-BI uptake up inactive, DYRK1A inh inactive and dFosB activator inactive.
`COc1ccc(-c2nc(SC(C)C(=O)NC3CC3)n[nH]2)cc1` (centres undefined) gave SR-BI DiI inh inactive, NSD2 HMT inh inactive, CDK5 inh inactive, SR-BI uptake up inactive, DYRK1A inh inactive and dFosB activator inactive.
`Cc1c(C(=O)N/N=C/c2c(O)ccc3ccccc23)nnn1-c1nonc1N` gave SR-BI DiI inh inactive, NSD2 HMT inh inactive, CDK5 inh inactive, SR-BI uptake up inactive, DYRK1A inh inactive and dFosB activator 38.
CC(=O)Nc1ccc(NC(=O)C(C)OC(=O)CCCOc2ccc(Cl)c(C)c2)cc1 (centres undefined) was read as SR-BI DiI inh inactive, NSD2 HMT inh inactive, CDK5 inh inactive, SR-BI uptake up inactive, DYRK1A inh inactive and dFosB activator inactive.
Screening Cc1csc(NC(=O)CN2C(=O)COc3ccc(Cl)cc32)n1 returned SR-BI DiI inh inactive, NSD2 HMT inh inactive, CDK5 inh inactive, SR-BI uptake up inactive, DYRK1A inh inactive and dFosB activator 28.9.
Screening CCCC(=O)Nc1ccc(C(=O)Nc2cccc(OC)c2)cc1 returned SR-BI DiI inh 74.4, NSD2 HMT inh inactive, CDK5 inh inactive, SR-BI uptake up inactive, DYRK1A inh inactive and dFosB activator inactive.
`Cc1nc(N2CCCCC2C)c2c(C)c(C(=O)Nc3cccc(C(F)(F)F)c3)sc2n1` (centres undefined) gave SR-BI DiI inh 74, CDK5 inh inactive, SR-BI uptake up inactive, DYRK1A inh inactive and dFosB activator inactive.
COc1cccc(OCC(=O)Nc2cc(Cl)ccc2Oc2ccccc2)c1 was read as SR-BI DiI inh 87, NSD2 HMT inh inactive, CDK5 inh inactive, SR-BI uptake up inactive, DYRK1A inh inactive and dFosB activator inactive.
O=c1oc2c(-c3ccc([N+](=O)[O-])cc3)cc(O)cc2s1 was read as SR-BI DiI inh 77, NSD2 HMT inh inactive, CDK5 inh inactive, SR-BI uptake up inactive, DYRK1A inh inactive and dFosB activator inactive.
`CCN(CC)C(=O)C(Oc1ccc(S(=O)(=O)N2CCCC2)cc1[N+](=O)[O-])c1ccccc1` (centres undefined) gave NSD2 HMT inh inactive, CDK5 inh inactive, DYRK1A inh inactive and dFosB activator inactive.
`Cc1nc(-c2cccc(NC(=O)c3ccc(Br)o3)c2)cs1` gave SR-BI DiI inh inactive, NSD2 HMT inh inactive, CDK5 inh inactive, SR-BI uptake up inactive, DYRK1A inh inactive and dFosB activator inactive.
Screening COc1ccc(OC)c(NC(=O)c2cc(S(=O)(=O)NCc3ccco3)ccc2F)c1 returned SR-BI DiI inh 82.9, CDK5 inh inactive, SR-BI uptake up inactive, DYRK1A inh inactive and dFosB activator inactive.
`Cc1nc2ccccc2c(=O)n1/N=C/c1ccc2ccccc2c1O` gave SR-BI DiI inh 90, NSD2 HMT inh inactive, CDK5 inh inactive, SR-BI uptake up inactive and dFosB activator inactive.
`Cc1cccc(NC(=O)CN2C(=O)COc3ccc(Cl)cc32)c1` gave SR-BI DiI inh inactive, NSD2 HMT inh inactive, CDK5 inh inactive, SR-BI uptake up inactive, DYRK1A inh inactive and dFosB activator inactive.
Screening N=C1C=CC(=C(c2ccc(N)cc2)c2ccc(N)cc2)C=C1 returned SR-BI DiI inh 104, CDK5 inh inactive, SR-BI uptake up inactive, DYRK1A inh inactive and dFosB activator inactive.
`CCOC(=O)c1cc(-c2cccs2)nc2c1c(C)nn2-c1ccccn1` gave SR-BI DiI inh inactive, NSD2 HMT inh inactive, CDK5 inh inactive, SR-BI uptake up inactive and dFosB activator inactive.
`COc1ccc(Cn2ccnc2SCC(=O)NC2CCCC2)cc1` gave SR-BI DiI inh inactive, NSD2 HMT inh inactive, CDK5 inh inactive, SR-BI uptake up inactive, DYRK1A inh inactive and dFosB activator inactive.
For C=CCCC(=O)Nc1ccc(Br)cn1 the results were SR-BI DiI inh 89, NSD2 HMT inh inactive, CDK5 inh inactive, SR-BI uptake up inactive, DYRK1A inh inactive and dFosB activator inactive.
`CC1=NN(c2nc(-c3ccc(C)cc3)cs2)C(=O)C1N=Nc1ccc2ccccc2c1` (centres undefined) gave SR-BI DiI inh inactive, NSD2 HMT inh inactive, CDK5 inh inactive, SR-BI uptake up inactive, DYRK1A inh inactive and dFosB activator inactive.
`COc1ccc(C(=O)Nc2ccc(Nc3ccccc3)cc2)cc1Br` gave SR-BI DiI inh 97.7, NSD2 HMT inh inactive, CDK5 inh inactive, SR-BI uptake up inactive and dFosB activator inactive.
For O=C(N/N=C/c1ccc(OC(F)F)cc1OC(F)F)c1cccc(S(=O)(=O)N2CCOCC2)c1 the results were SR-BI DiI inh 82.8, NSD2 HMT inh inactive, CDK5 inh inactive, SR-BI uptake up inactive and dFosB activator inactive.
Screening O=C(CSc1nnc(SCc2cccc3ccccc23)s1)Nc1ccc(S(=O)(=O)Nc2nccs2)cc1 returned NSD2 HMT inh inactive.
Cc1cccc(Cn2nnc3ccccc32)c1O was read as CDK5 inh inactive, DYRK1A inh inactive and dFosB activator inactive.
Cc1ccccc1NS(=O)(=O)c1ccc(C(=O)NNC(=O)c2ccccc2O)cc1 was read as SR-BI DiI inh 84, NSD2 HMT inh inactive, CDK5 inh inactive, SR-BI uptake up inactive, DYRK1A inh inactive and dFosB activator inactive.
Screening CC12CN3CC(C)(CN(C1)C3c1ccc(Cl)cc1Cl)C2O (centres undefined) returned SR-BI DiI inh inactive, NSD2 HMT inh inactive, CDK5 inh inactive, SR-BI uptake up 79, DYRK1A inh inactive and dFosB activator inactive.
CCc1nc2c(OCCOc3ccc(F)cc3)cccn2c1N(C)C(=O)c1cccs1 was read as NSD2 HMT inh inactive.
`O=C(Nc1nc2ccc(Br)cc2s1)c1ccco1` gave SR-BI DiI inh 93, NSD2 HMT inh inactive, CDK5 inh inactive, SR-BI uptake up inactive, DYRK1A inh inactive and dFosB activator inactive.

Bioassay records as filed in PubChem.
